Results published in ChEMBL document CHEMBL1909525, “Synthesis and anticonvulsant activity of novel 2,6-diketopiperazine derivatives. Part 1: perhydropyrrole[1,2-a]pyrazines” (Eur J Med Chem, 2011).
Activity calls are given as the source filed them. The rule behind the calls is not given here.

Assays:
Mus musculus [1] = assay: Anticonvulsant activity in albino Carworth Farms No.1 mouse assessed as protection against electric-current for 3 secs-induced seizure at 75 mg/kg, ip after 0.5 hrs by 6Hz minimal clonic seizure test; assay type: functional, organism-based; parameters: dose 75 mg/kg
How it was run: (§1)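 6 Hz psychomotor seizure test in mice. Compound given i.p. as a suspension in 0.5% methylcellulose. Corneal stimulation at 32 mA, 0.2-ms monopolar rectangular pulses at 6 Hz for 3 s, from a constant-current device. Tests run 0.25–4 h after dosing. A mouse counted as protected if it resumed normal exploratory behaviour within 10 s; scored as protected/tested.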

Rattus norvegicus [2] = organism: Rattus norvegicus; assay: Inhibition of voltage-gated sodium channel in Wistar rat cerebral prefrontal coronal slices assessed as decrease of 10 Hz current-induced current amplitude at 10 to 100 uM after 5 mins by whole cell voltage clamp method
How it was run: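 Na+ currents recorded by whole-cell voltage clamp in dispersed mPFC cells from coronal prefrontal slices of 3-week-old male Wistar rats. TEA-based bath, pH 7.4. Trains of 100 pulses at 10 Hz, each a step to -20 mV after a -100 mV prepulse. Amplitude decline over the train compared between control and 5 min compound application; n = 3.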

Mus musculus [3] = assay: Anticonvulsant activity in albino Carworth Farms No.1 mouse assessed as protection against electric-current for 3 secs-induced seizure at 100 mg/kg, ip after 0.5 hrs by 6Hz minimal clonic seizure test; assay type: functional; how it was run: as §1
Mus musculus [4] = assay: Anticonvulsant activity in albino Carworth Farms No.1 mouse assessed as protection against maximal electroshock-induced seizure at 100 mg/kg, ip after 0.5 hrs; assay type: functional, organism-based; parameters: dose 100 mg/kg
How it was run: (§2)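 Mouse MES test with compound given i.p. (30, 100 or 300 mg/kg) in 0.5% methylcellulose; tested at 0.5 and 4 h. Corneal stimulus of 50 mA at 60 Hz for 0.2 s, electrodes primed with 0.5% butacaine in 0.9% NaCl. Protection is abolition of hindlimb tonic extension; scored as protected/tested.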

Mus musculus [5] = assay: Anticonvulsant activity in ip dosed albino Carworth Farms No.1 mouse assessed as protection against maximal electroshock-induced seizure after 0.25 hrs; assay type: functional; conditions: albino Carworth Farms No.1, ip
How it was run: (§3)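 Mouse quantification at the time of peak effect, compound given i.p. in 0.5% methylcellulose. Groups of at least eight mice received varied doses until at least two points fell between 100 and 0% response. ED50 (MES, scMET) and TD50 (rotorod) with 95% CI by probit analysis (Finney). PI = TD50/ED50 MES.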

Mus musculus [6] = assay: Anticonvulsant activity in albino Carworth Farms No.1 mouse assessed as protection against electric-current for 3 secs-induced seizure at 75 mg/kg, ip after 1 hr by 6Hz minimal clonic seizure test; assay type: functional, organism-based; parameters: dose 75 mg/kg; how it was run: as §1
Rattus norvegicus [7] = assay: Toxicity in albino Sprague-Dawley rat pilocarpine-induced status epilepticus model assessed as change in body weight in protected rat at 65 mg/kg, ip measured after 24 hrs of time from first stage 3 seizures; assay type: organism-based; parameters: dose 65 mg/kg, route intraperitoneal; conditions: in vivo
How it was run: (§4)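 Male albino Sprague-Dawley rats (150–180 g) received compound i.p., then a pilocarpine challenge immediately (0 min) or 30 min after treatment. The outcome was protection or no protection from seizures, scored as number protected/number tested. Average body weight change (g) ± S.E.M. was reported separately for protected and non-protected rats.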

Mus musculus [8] = assay: Anticonvulsant activity in ip dosed albino Carworth Farms No.1 mouse assessed as protection against subcutaneous metrazol-induced seizure after 0.25 hrs; assay type: functional; conditions: albino Carworth Farms No.1, 0.25 h; how it was run: as §3
Mus musculus [9] = assay: Anticonvulsant activity in albino Carworth Farms No.1 mouse assessed as protection against maximal electroshock-induced seizure at 100 mg/kg, ip after 4 hrs; assay type: functional, organism-based; parameters: dose 100 mg/kg; how it was run: as §2
Mus musculus [10] = assay: Anticonvulsant activity in albino Carworth Farms No.1 mouse assessed as protection against electric-current for 3 secs-induced seizure at 75 mg/kg, ip after 4 hrs by 6Hz minimal clonic seizure test; assay type: functional, organism-based; parameters: dose 75 mg/kg; how it was run: as §1
Mus musculus [11] = assay: Neurotoxicity in albino Carworth Farms No.1 mouse assessed as motor impairment at 100 mg/kg, ip after 0.5 hrs by rotarod test; assay type: toxicity, organism-based; parameters: dose 100 mg/kg, route intraperitoneal; conditions: in vivo
How it was run: (§5)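 Rotorod neurotoxicity in mice at 6 r.p.m. Compound given i.p. (30, 100, 300 mg/kg) in 0.5% methylcellulose; tested at 30 min and 4 h. Impairment is inability to keep equilibrium on the rod for a given time; scored as impaired/tested.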

Rattus norvegicus [12] = assay: Anticonvulsant activity in albino Sprague-Dawley rat assessed as protection against pilocarpine-induced status epilepticus at 130 mg/kg, ip measured after time from first stage 3 seizures; assay type: functional, organism-based; parameters: dose 130 mg/kg
How it was run: (§6)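 Male albino Sprague-Dawley rats, 150–180 g. Compound given i.p., then a challenge dose of pilocarpine at 0 min or at 30 min. Outcome scored as protection or no protection from seizures (protected/tested), with body weight change recorded.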

Mus musculus [13] = assay: Anticonvulsant activity in albino Carworth Farms No.1 mouse assessed as protection against subcutaneous metrazol-induced seizure at 300 mg/kg, ip after 4 hrs; assay type: functional, organism-based; parameters: dose 300 mg/kg
How it was run: (§7)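 Mouse scMET test. Compound given i.p. (30, 100 or 300 mg/kg) in 0.5% methylcellulose. Pentylenetetrazole 85 mg/kg (CD97) given s.c. at 0.5 or 4 h, then mice observed for 30 min. Protection is absence of clonic spasms; scored as protected/tested.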

Mus musculus [14] = assay: Neurotoxicity in albino Carworth Farms No.1 mouse assessed as motor impairment at 30 mg/kg, ip after 0.5 hrs by rotarod test; assay type: toxicity, organism-based; parameters: dose 30 mg/kg, route intraperitoneal; conditions: in vivo; how it was run: as §5
Mus musculus [15] = assay: Anticonvulsant activity in albino Carworth Farms No.1 mouse assessed as protection against subcutaneous metrazol-induced seizure at 30 mg/kg, ip after 4 hrs; assay type: functional, organism-based; parameters: dose 30 mg/kg; how it was run: as §7
Rattus norvegicus [16] = assay: Anticonvulsant activity in albino Sprague-Dawley rat assessed as protection against pilocarpine-induced status epilepticus at 65 mg/kg, ip measured after time from first stage 3 seizures; assay type: functional, organism-based; parameters: dose 65 mg/kg; how it was run: as §6
Mus musculus [17] = assay: Anticonvulsant activity in ip dosed albino Carworth Farms No.1 mouse assessed as protection against electric-current for 3 secs-induced seizure after 0.25 hrs by 6Hz minimal clonic seizure test; assay type: functional; conditions: albino Carworth Farms No.1, ip
Mus musculus [18] = assay: Anticonvulsant activity in albino Carworth Farms No.1 mouse assessed as protection against maximal electroshock-induced seizure at 30 mg/kg, ip after 4 hrs; assay type: functional, organism-based; parameters: dose 30 mg/kg; how it was run: as §2
Rattus norvegicus [19] = assay: Anticonvulsant activity in po dosed albino Sprague-Dawley rat assessed as protection against subcutaneous metrazol-induced seizure after 0.25 hrs; assay type: functional
How it was run: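 Rats dosed orally, compound in 0.5% methylcellulose. MES at 150 mA, 60 Hz, 0.2 s; scMET with pentylenetetrazole 70 mg/kg s.c. plus 30 min observation; rotorod for toxicity.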

Rattus norvegicus [20] = assay: Toxicity in albino Sprague-Dawley rat pilocarpine-induced status epilepticus model assessed as change in body weight in protected rat at 130 mg/kg, ip measured after 24 hrs of time from first stage 3 seizures; assay type: organism-based; parameters: dose 130 mg/kg, route intraperitoneal; conditions: in vivo; how it was run: as §4
Mus musculus [21] = assay: Anticonvulsant activity in albino Carworth Farms No.1 mouse assessed as protection against maximal electroshock-induced seizure at 300 mg/kg, ip after 0.5 hrs; assay type: functional, organism-based; parameters: dose 300 mg/kg; how it was run: as §2
Mus musculus [22] = assay: Anticonvulsant activity in ip dosed albino Carworth Farms No.1 mouse assessed as time needs to show peak effect for protection against maximal electroshock-induced seizure; assay type: functional
Mus musculus [23] = assay: Anticonvulsant activity in albino Carworth Farms No.1 mouse assessed as protection against maximal electroshock-induced seizure at 30 mg/kg, ip after 0.5 hrs; assay type: functional, organism-based; parameters: dose 30 mg/kg; how it was run: as §2
Mus musculus [24] = assay: Anticonvulsant activity in albino Carworth Farms No.1 mouse assessed as protection against electric-current for 3 secs-induced seizure at 75 mg/kg, ip after 0.25 hrs by 6Hz minimal clonic seizure test; assay type: functional, organism-based; parameters: dose 75 mg/kg; how it was run: as §1

With `O=C1NC(=O)[C@@H]2CCCN2[C@H]1c1ccccc1` the Activity (Mus musculus [1]) was “Active”, the inhibition (Rattus norvegicus [2]) was “inactive” and the Activity (Mus musculus [3]) was “inactive”. For the same compound, the Activity (Mus musculus [4]) was “Active”, the ED50 (Mus musculus [5]) was 69.5 mg/kg and the Activity (Mus musculus [6]) was “inactive”. For the same compound, the Activity (Rattus norvegicus [7]) was 4.4 g, the ED50 (Mus musculus [8]) was 87.9 mg/kg and the Activity (Mus musculus [9]) was “inactive”. The Activity (Mus musculus [10]) was “inactive”, the Activity (Mus musculus [11]) was “Non-toxic” and the Activity (Rattus norvegicus [12]) was “Active”. The Activity (Mus musculus [13]) was “inactive”, the Activity (Mus musculus [14]) was “Non-toxic” and the Activity (Mus musculus [15]) was “inactive”. The Activity (Rattus norvegicus [16]) was “Active”, the ED50 (Mus musculus [17]) was 9.93 mg/kg and the Activity (Mus musculus [18]) was “inactive”. The ED50 (Rattus norvegicus [19]) was 114 mg/kg, the Activity (Rattus norvegicus [20]) was 12.5 g and the Activity (Mus musculus [21]) was “inactive”. The Time (Mus musculus [22]) was 0.25 h, the Activity (Mus musculus [23]) was “inactive” and the Activity (Mus musculus [24]) was “Active”.
